Reference: ChEMBL document CHEMBL3259768, “Structure-activity relationships for vitamin D3-based aromatic a-ring analogues as hedgehog pathway inhibitors” (J Med Chem, 2014)
The source made the active and inactive calls. The calls are words filed in the database; no cut-off is given here.

Tests used:
[1] = biological target: T1, Vitamin D3 receptor (Mus musculus) (UniProt P48281); experiment: Activation of VDR in mouse ASZ001 cells assessed as upregulation of CYP24A1 mRNA expression at 5 uM after 24 hrs by RT-PCR analysis relative to DMSO-treated control; type: cell-based
T1 sequence (whole entry): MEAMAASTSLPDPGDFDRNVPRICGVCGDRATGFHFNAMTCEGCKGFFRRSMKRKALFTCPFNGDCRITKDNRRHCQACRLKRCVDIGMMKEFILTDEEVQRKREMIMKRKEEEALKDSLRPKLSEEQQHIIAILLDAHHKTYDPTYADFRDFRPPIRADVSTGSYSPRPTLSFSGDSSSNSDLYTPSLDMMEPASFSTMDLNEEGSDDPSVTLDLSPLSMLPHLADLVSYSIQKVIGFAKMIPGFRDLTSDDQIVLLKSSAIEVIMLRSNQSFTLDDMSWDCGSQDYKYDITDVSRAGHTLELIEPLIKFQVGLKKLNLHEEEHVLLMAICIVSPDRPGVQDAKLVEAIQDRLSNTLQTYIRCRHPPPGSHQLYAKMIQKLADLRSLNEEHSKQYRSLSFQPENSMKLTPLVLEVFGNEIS
Procedure, shortened: (§1)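 Cyp24A1 mRNA read by qPCR after 24 h exposure at 5 μM. Up-regulation normalized to DMSO control, set to 1.0.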

[2] = biological target: T2, Vitamin D3 receptor (Homo sapiens) (UniProt P11473); experiment: Activation of VDR in human DaOY cells assessed as upregulation of CYP24A1 mRNA expression at 5 uM after 24 hrs by RT-PCR analysis relative to DMSO-treated control; type: cell-based; procedure, shortened: as §1
T2 sequence (whole entry): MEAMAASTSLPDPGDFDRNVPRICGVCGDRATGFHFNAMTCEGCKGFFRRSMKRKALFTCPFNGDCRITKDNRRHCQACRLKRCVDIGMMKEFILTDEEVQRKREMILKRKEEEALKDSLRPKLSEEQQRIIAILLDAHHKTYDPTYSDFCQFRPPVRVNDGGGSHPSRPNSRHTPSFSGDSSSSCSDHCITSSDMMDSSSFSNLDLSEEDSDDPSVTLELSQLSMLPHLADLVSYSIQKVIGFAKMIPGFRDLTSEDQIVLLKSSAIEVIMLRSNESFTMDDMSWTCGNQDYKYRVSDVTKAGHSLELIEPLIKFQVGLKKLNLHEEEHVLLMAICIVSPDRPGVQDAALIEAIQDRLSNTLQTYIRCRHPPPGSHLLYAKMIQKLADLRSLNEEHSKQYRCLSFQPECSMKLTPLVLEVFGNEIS

[3] = Inhibition of hedgehog signaling pathway-mediated GLI1 mRNA expression in mouse ASZ001 cells after 24 hrs by RT-PCR analysis; type: cell-based; details: ASZ001, 24 h
Procedure, shortened: (§2)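 ASZ001 (murine BCC) or DAOY (human medulloblastoma) cells given analogue at a range of concentrations. Gli1 and Ptch mRNA quantified by qPCR. IC50 given as mean ± SEM of at least two experiments in triplicate.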

[4] = biological target: T1, Vitamin D3 receptor (Mus musculus); experiment: Activation of VDR in mouse C3H10T1/2 cells assessed as upregulation of CYP24A1 mRNA expression at 5 uM after 24 hrs by RT-PCR analysis relative to DMSO-treated control; type: cell-based; details: C3H 10T1/2; procedure, shortened: as §1
[5] = Inhibition of hedgehog signaling pathway in VDR-knockdown mouse C3H10T1/2 cells assessed as effect on VDR expression at 5 uM after 24 hrs by qPCR analysis; type: cell-based; details: C3H 10T1/2
Procedure, shortened: (§3)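 C3H10T1/2 cells transfected 24 h after seeding with mouse VDR-specific or nontargeting siRNA plus Lipofectamine 2000 in medium with 0.5% FBS for 6 h, then complete medium overnight. Treated 24 h post-transfection (5 μM; calcitriol 0.5 μM). RNA and cDNA prepared 24 h later (48 h post-transfection), then qPCR of VDR, Gli1 and Cyp24A1. Representative experiment in triplicate.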

[6] = Inhibition of hedgehog signaling pathway-mediated GLI1 mRNA expression in mouse C3H10T1/2 cells assessed as residual activity at 5 uM after 24 hrs by RT-PCR analysis relative to 20alpha-hydroxycholesterol/22(S)-hydroxycholesterol; type: cell-based; details: C3H 10T1/2
Procedure, shortened: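 C3H10T1/2 cells co-treated with analogue and the oxysterol Hh activators 20α-hydroxycholesterol plus 22(S)-hydroxycholesterol (5 μM each) for 24 h. Gli1 mRNA measured by qPCR as % of OHC-only control (100%). Analogue at 5 μM, or at 0.5 μM where stated.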

[7] = Activation of hedgehog signaling pathway in VDR-knockdown mouse C3H10T1/2 cells assessed as effect on VDR expression at 5 uM after 24 hrs by qPCR analysis; type: cell-based; details: C3H 10T1/2; procedure, shortened: as §3
[8] = Inhibition of hedgehog signaling pathway in non-targeting siRNA treated mouse C3H10T1/2 cells assessed as effect on VDR expression at 5 uM after 24 hrs by qPCR analysis; type: cell-based; details: C3H 10T1/2; procedure, shortened: as §3
[9] = tested on: C3H 10T1/2; experiment: Effect on CYP24A1 RNA level in non-targeting siRNA treated mouse C3H10T1/2 cells at 5 uM after 24 hrs by qPCR analysis; type: functional, cell-based; procedure, shortened: as §3
[10] = Inhibition of hedgehog signaling pathway-mediated PTCH mRNA expression in mouse C3H10T1/2 cells after 24 hrs by RT-PCR analysis; type: cell-based; details: C3H 10T1/2, 24 h
Procedure, shortened: (§4)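 OHC-stimulated C3H10T1/2 cells (20α- and 22(S)-hydroxycholesterol, 5 μM each) given analogue at a range of concentrations. Gli1 and Ptch mRNA quantified by qPCR. IC50 given as mean ± SEM of at least two experiments run in triplicate.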

[11] = Inhibition of hedgehog signaling pathway-mediated PTCH mRNA expression in human DaOY cells after 24 hrs by RT-PCR analysis; type: cell-based; procedure, shortened: as §2
[12] = tested on: C3H 10T1/2; experiment: Effect on CYP24A1 RNA level in VDR-knockdown mouse C3H10T1/2 cells at 5 uM after 24 hrs by qPCR analysis; type: functional, cell-based
[13] = biological target: Protein smoothened (Homo sapiens) (UniProt Q99835); experiment: Displacement of BODIPY-cyclopamine from full length human SMO receptor overexpressed in HEK293T cell membranes up to 10 uM after 5 hrs by fluorescence polarization assay; details: HEK-293T
Procedure, shortened: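 Membranes from HEK293T cells transfected with full-length human Smo, collected 24 h post-transfection. Cells lysed in hypotonic buffer (50 mM Tris-HCl, 1 mM EDTA, pH 7.5, protease inhibitors) by syringe passage. Membranes pelleted at 20000g after a 500g spin. Membranes (10 μg/well) incubated with BODIPY-cyclopamine (5 nM) and compound at 30 °C for 5 h. Fluorescence polarization at ex 485/em 528. Triplicate.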

[14] = Inhibition of hedgehog signaling pathway-mediated GLI1 mRNA expression in human DaOY cells after 24 hrs by RT-PCR analysis; type: cell-based; procedure, shortened: as §2
[15] = Inhibition of hedgehog signaling pathway-mediated GLI1 mRNA expression in mouse C3H10T1/2 cells after 24 hrs by RT-PCR analysis; type: cell-based; details: for inhibition: C3H 10T1/2; for IC50: C3H 10T1/2, 24 h; procedure, shortened: as §4
[16] = biological target: Protein smoothened (Homo sapiens) (UniProt Q99835); experiment: Displacement of BODIPY-cyclopamine from full length human SMO receptor overexpressed in HEK293T cells up to 10 uM after 4 hrs by flow cytometric analysis; type: cell-based; details: HEK-293T
Procedure, shortened: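 HEK293T cells transfected overnight with Myc-tagged full-length human Smo plasmid, split, then 2 days post-transfection incubated in DMEM/10% FBS with BODIPY-cyclopamine (5 nM) and test compound at 37 °C for 4 h. Cells trypsinized and resuspended in PBS. Bound BODIPY-cyclopamine read by flow cytometry. Transfection checked by anti-Myc staining. Representative experiment in triplicate.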

[17] = Activation of hedgehog signaling pathway in non-targeting siRNA treated mouse C3H10T1/2 cells assessed as effect on VDR expression at 5 uM after 24 hrs by qPCR analysis; type: cell-based; details: C3H 10T1/2; procedure, shortened: as §3
[18] = Inhibition of hedgehog signaling pathway-mediated GLI1 mRNA expression in mouse C3H10T1/2 cells after 24 hrs by RT-PCR analysis in presence of GDC-0449; type: cell-based; details: C3H 10T1/2
[19] = Inhibition of hedgehog signaling pathway in VDR-knockdown mouse C3H10T1/2 cells assessed as downregulation of GLI1 expression at 5 uM after 24 hrs by qPCR analysis; type: cell-based; details: C3H 10T1/2; procedure, shortened: as §3
[20] = Inhibition of hedgehog signaling pathway-mediated PTCH mRNA expression in mouse ASZ001 cells up to 10 uM after 24 hrs by RT-PCR analysis; type: cell-based
[21] = Inhibition of hedgehog signaling pathway in non-targeting siRNA treated mouse C3H10T1/2 cells assessed as downregulation of GLI1 expression at 5 uM after 24 hrs by qPCR analysis; type: cell-based; details: C3H 10T1/2; procedure, shortened: as §3
[22] = Activation of hedgehog signaling pathway in VDR-knockdown mouse C3H10T1/2 cells assessed as effect on VDR expression at 0.5 uM after 24 hrs by qPCR analysis; type: cell-based; details: C3H 10T1/2
[23] = Activation of hedgehog signaling pathway in non-targeting siRNA treated mouse C3H10T1/2 cells assessed as effect on VDR expression at 0.5 uM after 24 hrs by qPCR analysis; type: cell-based; details: C3H 10T1/2
[24] = Inhibition of hedgehog signaling pathway in VDR-knockdown mouse C3H10T1/2 cells assessed as effect on VDR expression at 0.5 uM after 24 hrs by qPCR analysis; type: cell-based; details: C3H 10T1/2
[25] = tested on: C3H 10T1/2; experiment: Effect on CYP24A1 RNA level in non-targeting siRNA treated mouse C3H10T1/2 cells at 0.5 uM after 24 hrs by qPCR analysis; type: functional, cell-based
[26] = Inhibition of hedgehog signaling pathway in non-targeting siRNA treated mouse C3H10T1/2 cells assessed as effect on VDR expression at 0.5 uM after 24 hrs by qPCR analysis; type: cell-based; details: C3H 10T1/2

Sequence of Protein smoothened (Homo sapiens) (Q99835 whole entry): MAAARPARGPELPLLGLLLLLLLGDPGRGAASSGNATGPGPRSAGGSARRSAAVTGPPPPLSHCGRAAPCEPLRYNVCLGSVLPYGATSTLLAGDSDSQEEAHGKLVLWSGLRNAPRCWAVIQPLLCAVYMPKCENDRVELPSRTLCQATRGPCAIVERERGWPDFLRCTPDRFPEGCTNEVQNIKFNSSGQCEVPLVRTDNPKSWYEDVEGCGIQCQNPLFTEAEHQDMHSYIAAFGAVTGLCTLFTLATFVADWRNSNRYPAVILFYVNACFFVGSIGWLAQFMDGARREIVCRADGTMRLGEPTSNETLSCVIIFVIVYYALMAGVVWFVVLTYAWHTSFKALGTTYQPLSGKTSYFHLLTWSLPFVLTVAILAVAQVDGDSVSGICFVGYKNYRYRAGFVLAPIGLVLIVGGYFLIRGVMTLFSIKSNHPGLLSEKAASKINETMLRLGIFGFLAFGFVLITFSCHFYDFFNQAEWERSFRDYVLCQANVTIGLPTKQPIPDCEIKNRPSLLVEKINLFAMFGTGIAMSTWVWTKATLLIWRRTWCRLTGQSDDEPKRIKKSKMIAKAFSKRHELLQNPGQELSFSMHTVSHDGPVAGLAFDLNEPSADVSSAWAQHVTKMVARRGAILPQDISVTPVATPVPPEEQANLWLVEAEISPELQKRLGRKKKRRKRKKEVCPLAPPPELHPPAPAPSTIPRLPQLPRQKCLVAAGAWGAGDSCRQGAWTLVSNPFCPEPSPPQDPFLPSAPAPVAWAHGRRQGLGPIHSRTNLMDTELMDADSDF

Structure (SMILES)	fold change (FC) [1]	fold change (FC) [2]	IC50 [3]	fold change (FC) [4]	inhibition [5]	Activity [6]	Activity [7]	inhibition [8]	Activity [9]	IC50 [10]	IC50 [11]	inhibition [13]	IC50 [14]	inhibition [15]	IC50 [15]	inhibition [16]	Activity [17]	inhibition [18]	other results
CC(C)CCC[C@@H](C)[C@H]1CC[C@H]2[C@@H](OC(=O)c3cccc(O)c3)CCC[C@]12C	1.9	1.9	5.2 µM	22.2	inactive	1.9%	inactive	inactive	Active	1.1 µM	3.6 µM	inactive	3.7 µM	Dose-dependent effect	0.74 µM	inactive	inactive	Active	Activity [12]: inactive
C=C1CC[C@H](O)C/C1=C/C=C1\CCC[C@]2(C)[C@@H]([C@H](C)CCCC(C)C)CC[C@@H]12 [CHOLECALCIFEROL]	764	149	2.1 µM	8340	Active	35.7%	Active	Active	Active	2.9 µM	> 10 µM	inactive	> 10 µM	Dose-dependent effect	4.1 µM	inactive	Active	Active	inhibition [19]: inactive; inhibition [20]: inactive; inhibition [21]: Active
C=C1/C(=C\C=C2/CCC[C@]3(C)[C@@H]([C@H](C)CCCC(C)(C)O)CC[C@@H]23)C[C@@H](O)C[C@@H]1O																			Activity [22]: Active; Activity [23]: Active; inhibition [24]: Active; Activity [25]: Active; inhibition [26]: Active
